Assay outcomes (PubChem BioAssay)
Fam108B counter: Fam108B inhibition, counter-screen for RBBP9 inhibitors. hit rate 0.33% among 300,000. AID 1947. inhibition, % at 9.51 µM. recombinant Fam108B, FP-Rh probe fluorescence polarization;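 active means inhibition above the screen mean inhibition plus 3 SD, computed separately per campaign, cut at about 18% in these data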;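 further: inhibitors lower polarization as less probe binds the enzyme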
PME-1 primary: blocks human protein phosphatase methylesterase 1; recombinant PME-1, FP-Rh probe fluorescence polarization; AID 2130; hit rate 0.53% among 320,000; inhibition, % at 5.9 µM; Q9Y570;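 active means inhibition above the campaign mean of all compounds plus 3 SD, cut at about 26% in these data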;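 further: competitive labeling of PME-1 active site by serine hydrolase directed probe; inhibitors block probe labeling so polarization falls and inhibition rises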
Target sequence (Q9Y570 whole entry, looked up): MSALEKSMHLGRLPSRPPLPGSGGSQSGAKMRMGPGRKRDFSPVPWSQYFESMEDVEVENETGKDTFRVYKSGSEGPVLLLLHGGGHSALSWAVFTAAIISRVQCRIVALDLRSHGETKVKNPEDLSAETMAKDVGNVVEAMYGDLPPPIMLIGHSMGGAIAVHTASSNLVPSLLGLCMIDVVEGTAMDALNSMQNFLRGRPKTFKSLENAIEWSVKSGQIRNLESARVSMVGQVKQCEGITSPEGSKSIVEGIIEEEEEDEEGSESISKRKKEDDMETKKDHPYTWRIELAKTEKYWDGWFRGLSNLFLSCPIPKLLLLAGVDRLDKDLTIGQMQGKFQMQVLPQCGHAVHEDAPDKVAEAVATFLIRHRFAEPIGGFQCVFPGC
LYPLA2 counter: blocks human lysophospholipase 2, a PME1 counter-screen. O95372. recombinant LYPLA2, FP-Rh probe fluorescence polarization. inhibition, % at 5.9 µM. hit rate 0.38% among 320,000. AID 2177;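 active means inhibition above the screen-wide mean plus 3 SD, limit set per campaign, cut at about 26% in these data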
RBBP9 inh: human RBBP9 hydrolase inhibition; O75884; recombinant RBBP9, FP-Rh probe fluorescence polarization; inhibition, % at 7.94 µM; hit rate 0.2% among 220,000; AID 1515;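 active means inhibition above the campaign mean of all tested compounds plus 3 SD, cut at about 14% in these data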
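Measured by – fluorescence polarization · Test system – RBBP9 protein · Input – 2.5 µM RBBP9 dispensing solution, before mixing · Measure – percent inhibition from mP, scaled between DMSO and no-protein wells · Benchmarks – DMSO-treated enzyme wells and wells lacking RBBP9 · Times – preincubation 30 min plus labeling 45 min at 25 °C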
PAD4 inh: PAD4 (human) enzyme inhibition; Q9UM07; recombinant PAD4, RCA probe fluorescence polarization; inhibition, % at 6.36 µM; hit rate 0.41% among 330,000; AID 485272;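 active means percent inhibition above a cutoff equal to the mean of all tested compounds plus 3 SD, cut at about 15% in these data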
LYPLA1 inh: LYPLA1 (human) inhibition in PME1 counter-screen; hit rate 0.16% among 320,000; recombinant LYPLA1, FP-Rh probe fluorescence polarization; O75608; inhibition, % at 5.9 µM;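 active means inhibition above the mean of all tested compounds plus 3 SD, set per campaign, cut at about 14% in these data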;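 further: inhibitors block serine hydrolase probe labeling of LYPLA1 so polarization falls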
Fam108b inh conf: confirmation of mouse Fam108b serine hydrolase inhibitors; shares compounds with Fam108B counter; inhibition, % at 9.51 µM; hit rate 44% among 930; recombinant Fam108b, FP-Rh probe fluorescence polarization; AID 1978;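 active means inhibition above a limit from the primary screen, the mean over all compounds plus 3 SD, cut at about 19% in these data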;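 further: inhibitors free the probe so polarization falls as inhibition rises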
Fam108b inh: inhibits mouse Fam108b in gel-based ABPP | shares compounds with Fam108B counter | recombinant Fam108b, fluorophosphonate probe | inhibition, % at 20 µM | hit rate 44% among 260 | AID 588649; in the data active means inhibition above about 40%
Large screens that a line does not name were inactive (follow-up assays come after a bar, where shown). Rows were chosen to be rich in hits. Some 1.3% of all compounds tested hit in one or more screens of this group.

O=[N+]([O-])c1ccc(NN=Cc2c[nH]c3ccccc23)c(S(=O)(=O)Nc2ccc(Cl)cc2)c1	none (no result: Fam108B counter, PME-1 primary, LYPLA2 counter, RBBP9 inh, PAD4 inh, LYPLA1 inh) | Fam108b inh 90
C/C(=N\OCc1nc2ccccc2c(=O)n1/N=C/c1cc([N+](=O)[O-])ccc1O)c1ccccc1	Fam108B counter 19 | Fam108b inh conf inactive
CCn1c(CNC(=O)c2ccccc2F)nnc1SCC(=O)Nc1nncs1	none (no result: RBBP9 inh)
CC1=NN(C(N)=S)C(=O)C1N=Nc1c(Br)cc(Br)cc1Br (stereo not drawn)	Fam108B counter 29 (no result: RBBP9 inh) | Fam108b inh conf 33 | Fam108b inh inactive
CCCN(CC(=O)Nc1ccccc1C)C(=O)c1ccc(N2CCCCC2)c([N+](=O)[O-])c1	none (no result: RBBP9 inh)
O=S(=O)(c1ccc2nc(N3CCN(c4ccc(F)cc4)CC3)ccc2c1)N1CCCCC1	none (no result: RBBP9 inh)
Oc1ccc(/C=N/n2c(-c3ccco3)csc2=Nc2cccnc2)c(O)c1	none
CCN(CC)CCCNC(=O)c1cn(CC)c2ccc(S(=O)(=O)N(C)C3CCCCC3)cc2c1=O	none (no result: RBBP9 inh)
COc1cc(/C=N/n2c(-c3ccc4c(c3)NC(=O)CO4)csc2=Nc2cccc(C)c2)ccc1O	Fam108B counter 21 | Fam108b inh conf inactive
CCN(CC)S(=O)(=O)c1ccc(Nc2ccc(-c3ccc4c(c3)OCCO4)nn2)cc1	Fam108B counter 20 | Fam108b inh conf inactive
O=c1cc(-c2ccccc2)[nH]n1-c1nc2ccccc2[nH]1	none
CCC(=O)N(C1=C(NC(C)C)C(=O)c2ccccc2C1=O)C(C)C	none
COCCn1c(=S)[nH]c2ccccc21	none
NNc1nc2c(-c3ccc(Cl)cc3)nnn2c2ccccc12	Fam108B counter 55 | Fam108b inh conf 65 | Fam108b inh inactive
Cc1occc1-c1nnc(SCCCC(=O)c2ccc(F)cc2)n1C	none
C/C(=N\OCc1nc2ccccc2c(=O)n1/N=C/c1cc(C)cc([N+](=O)[O-])c1O)c1ccccc1	Fam108B counter 24 | Fam108b inh conf inactive
Cc1ccc(-c2cc(=O)c3cc(F)ccc3[nH]2)cc1	none
O=C1NC(=S)N/C1=C/c1cc2c(cc1[N+](=O)[O-])OCO2	Fam108B counter 47 (no result: RBBP9 inh) | Fam108b inh conf inactive
CC(=O)NS(=O)(=O)c1ccc(NC(=O)CSc2ccc(C)cc2)cc1	none
COc1cccc(=O)c2c(C)n(-c3ccc(C(=O)O)cc3)c(C)c12	Fam108B counter 18 | Fam108b inh conf inactive
O=C(Nc1ccc2[nH]c(=S)sc2c1)Nc1ccccc1F	Fam108B counter 26, PME-1 primary 78 | Fam108b inh conf 49 | Fam108b inh 90
O=C(O)CCC(=O)Nc1ccc(F)cc1	none
COc1ccc(OC)c2[nH]c(=O)c(CCNC(=O)C(C)C)cc12	none
Cc1ccc(N2CCN(C(=O)c3ccccc3NC(=O)/C=C\C(=O)O)CC2)cc1	none
NNc1nc2c(-c3ccc(F)cc3)nnn2c2ccccc12	Fam108B counter 26 | Fam108b inh conf inactive
COc1ccc(S(=O)(=O)NNC(=O)Nc2ccc(F)cc2F)c(OC)c1	none (no result: RBBP9 inh)
O=[N+]([O-])c1cccc(-c2cn3nc(-c4ccccc4)c(-c4ccccc4)nc3n2)c1	none
N#CCSc1nc2cc(C(=O)N3CCCC3)ccc2c(=O)n1Cc1ccccc1	none
CCN(CC)c1ccc(/C=N/NC(=O)c2c[nH]c3ccccc23)cc1	Fam108B counter 23 | Fam108b inh conf inactive
N#C/C(=C(/O)c1cc2ccccc2o1)c1nc2ccccc2s1	Fam108B counter 22 | Fam108b inh conf 21
Cc1cccc(NC(=O)/C(C#N)=C/c2ccc(F)cc2)n1	Fam108B counter 38 (no result: RBBP9 inh) | Fam108b inh conf inactive
Nc1ccc(N)c(C(=O)O)c1	Fam108B counter 57 (no result: RBBP9 inh) | Fam108b inh conf 45 | Fam108b inh inactive
O=[N+]([O-])c1ccc(N/N=C/c2c[nH]c3ccccc23)c(S(=O)(=O)Nc2ccc(Cl)cc2)c1	Fam108B counter 38 | Fam108b inh conf active
CCOc1cccc(/C=N/NC(=O)c2cc(-c3cccn3C)n[nH]2)c1O	Fam108B counter 22 | Fam108b inh conf inactive
